# Source: ChEMBL document CHEMBL2440094, “Thiazolidinone-peptide hybrids as dengue virus protease inhibitors with antiviral activity in cell culture” (J Med Chem, 2013)
# Calls of active or inactive are those of the source. The rule behind the calls is not given here.
# Legend:
# [1] = biological target: Prothrombin (Homo sapiens) (UniProt P00734); test: Inhibition of thrombin (unknown origin) using Boc-Val-Pro-Arg-AMC as substrate at 25 uM after 10 mins by continuous fluorimetric assay
# Outline: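 Thrombin (10 nM) preincubated 15 min with inhibitor (25 μM final) in 50 mM Tris-HCl pH 7.5, 150 mM NaCl, 0.05% Tween 20. Boc-Val-Pro-Arg-AMC then added to 50 μM (Km 16 μM). Fluorescence (ex 355 nm, em 460 nm) followed for 10 min as slope. Triplicate; percent inhibition versus no-inhibitor control.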
# [2] = Inhibition of Dengue virus NS2B-NS3 protease expressed in Escherichia coli BL 21 (DE3) using Abz-Nle-Lys-Arg-Arg-Ser-3-(NO2)Tyr as substrate after 15 mins
# [3] = Permeability of the compound by PAMPA; type: ADME; details: read-out: permeability
# Outline: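 PAMPA with precoated trilayer lipid/oil/lipid membranes, donor wells holding 200 μM compound in PBS pH 7.4 (2% DMSO final), in triplicate. Incubated 5 h at room temperature. Donor and acceptor concentrations determined by UV plate reader or HPLC-UV against calibration curves. Pe and mass retention R calculated.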
# [4] = Inhibition of Dengue virus NS2B-NS3 protease expressed in Escherichia coli BL 21 (DE3) using Abz-Nle-Lys-Arg-Arg-Ser-3-(NO2)Tyr as substrate assessed as enzyme-inhibitor complex by Cornish-Bowden plot analysis; details: in the assay text read “Dixon plot” for “Cornish-Bowden plot”
# Outline: (§1)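 DEN2 NS2B–NS3 FRET assay run at inhibitor 0–6 μM (prior-series compounds 5–50 μM) and substrate 50, 100, 150 and 200 μM, in triplicate, with inner-filter correction. Ki from Dixon plots (1/v vs [I]) and Ki′ from Cornish-Bowden plots (S/v vs [I]). Inhibition mode assigned from these plots.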
# West Nile virus = test: Inhibition of West Nile virus NS2B-NS3 protease expressed in Escherichia coli BL 21 (DE3) using Abz-Gly-Leu-Lys-Arg-Gly-Gly-3-(NO2)Tyr as substrate at 50 uM after 15 mins
# [5] = Inhibition of Dengue virus NS2B-NS3 protease expressed in Escherichia coli BL 21 (DE3) using Abz-Nle-Lys-Arg-Arg-Ser-3-(NO2)Tyr as substrate assessed as enzyme-substrate-inhibitor complex by Cornish-Bowden plot analysis; outline: as §1
# Dengue virus [6] = test: Mixed type inhibition of Dengue virus NS2B-NS3 protease expressed in Escherichia coli BL 21 (DE3) using Abz-Nle-Lys-Arg-Arg-Ser-3-(NO2)Tyr as substrate by Cornish-Bowden plot analysis; outline: as §1
# dengue virus type 2 [7] = test: Antiviral activity against Dengue virus 2 infected in human Huh-7 cells assessed as inhibition of viral replication after 48 hrs by luciferase reporter gene assay; type: functional, organism-based; details: Huh-7, 48 h
# Outline: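 Huh-7 cells seeded 5000/well, incubated overnight at 37 °C, then given compound (1.56–50 μM final, 2-fold series in DMEM with 10% FCS). Dengue 2 renilla luciferase reporter virus (MOI 10) added 4 h later. After 48 h at 37 °C, cells lysed and renilla luminescence read with coelenterazine. At least four wells per concentration, expressed relative to DMSO control. EC50 by nonlinear regression.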
# Dengue virus [8] = test: Inhibition of Dengue virus NS2B-NS3 protease expressed in Escherichia coli BL 21 (DE3) using Abz-Nle-Lys-Arg-Arg-Ser-3-(NO2)Tyr as substrate at 50 uM after 15 mins
# Dengue virus [9] = test: Displacement of aprotinin from Dengue virus NS2B-NS3 protease expressed in Escherichia coli BL 21 (DE3) by tryptophan fluorescence quenching assay
# Outline: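 Tryptophan quenching assay: DEN protease (4 μM) incubated with inhibitor at 0–50 μM, and also with inhibitor (50 μM) plus aprotinin (10 μM). Enzyme and aprotinin autofluorescence measured as negative control. Fluorescence read at ex 280 nm, em 330 nm; triplicate.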
# Dengue virus [10] = test: Competitive inhibition of Dengue virus NS2B-NS3 protease expressed in Escherichia coli BL 21 (DE3) using Abz-Nle-Lys-Arg-Arg-Ser-3-(NO2)Tyr as substrate by Cornish-Bowden plot analysis; outline: as §1
# Huh-7 [11] = test: Cytotoxicity against human HuH7 cells at <50 uM after 48 hrs by firefly reporter assay; type: cell-based; details: huh-7, 48 h
# Outline: (§2)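 Uninfected Huh-7 cells stably expressing firefly luciferase, seeded 5000/well and incubated overnight at 37 °C. Compound added at 1.56–50 μM, plus 100, 200 and 400 μM, then incubated as for infected cells (further 48 h after the 4 h point). Firefly luminescence read with 70 μM luciferin and 2 mM ATP. Mean of three wells as percent of DMSO control.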
# [12] = Solubility of the compound in PBS buffer; type: physicochemical
# Dengue virus [13] = test: Uncompetitive inhibition of Dengue virus NS2B-NS3 protease expressed in Escherichia coli BL 21 (DE3) using Abz-Nle-Lys-Arg-Arg-Ser-3-(NO2)Tyr as substrate by Cornish-Bowden plot analysis; outline: as §1
# dengue virus type 2 [14] = test: Antiviral activity against Dengue virus 2 infected in human Huh-7 cells assessed as inhibition of virus-induced plaque formation at 50 uM after 48; type: functional, organism-based
# Outline: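 Huh-7 cells seeded in 12-well plates and pretreated with compound (50 μM) for 4 h. Infected for 1 h with dengue reporter virus (MOI 5) in the presence of compound, then medium replaced with compound-containing DMEM. Supernatant harvested at 48 h and filtered. Titer determined by plaque assay on Vero cells. Mean ± SD of three independent experiments.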
# Huh-7 [15] = test: Cytotoxicity against human HuH7 cells at 50 uM after 48 hrs by firefly reporter assay; type: cell-based; details: huh-7, 48 h; outline: as §2
# Huh-7 [16] = test: Cytotoxicity against human HuH7 cells at >100 uM after 48 hrs by firefly reporter assay; type: cell-based; details: huh-7, 48 h; outline: as §2
# Dengue virus [17] = test: Mixed/noncompetitive type inhibition of Dengue virus NS2B-NS3 protease expressed in Escherichia coli BL 21 (DE3) using Abz-Nle-Lys-Arg-Arg-Ser-3-(NO2)Tyr as substrate by Cornish-Bowden plot analysis; outline: as §1
SMILES,inhibition [1] [%],IC50 [2] [µM],Papp [3] [×10⁻⁶ cm/s],Ki [4] [µM],inhibition (West Nile virus) [%],Ki [5] [µM],inhibition (Dengue virus [6]),EC50 (dengue virus type 2 [7]) [µM],inhibition (Dengue virus [8]) [%],inhibition (Dengue virus [9]),inhibition (Dengue virus [10]),Activity (Huh-7 [11]),solubility [12],inhibition (Dengue virus [13]),inhibition (dengue virus type 2 [14]),Activity (Huh-7 [15]),Activity (Huh-7 [16]),inhibition (Dengue virus [17])
CCCC[C@H](NC(=O)[C@H](CCCCN)NC(=O)[C@H](CCCNC(=N)N)NC(=O)c1ccc(/C=C2\SC(=O)N(C3CCCC3)C2=O)cc1)C(N)=O,16,2.5,0.44,1.8,51.8,7.9,Active,44.9,98.2,–,–,–,–,–,–,–,–,–
CCCC[C@H](NC(=O)[C@H](CCCCN)NC(=O)[C@H](CCCNC(=N)N)NC(=O)c1ccc(/C=C2\SC(=O)N(Cc3ccc(F)cc3)C2=O)cc1)C(N)=O,20.3,2.9,0.43,1.5,63.7,5.2,Active,–,99.4,–,–,–,–,–,–,–,–,–
CCCC[C@H](NC(=O)[C@H](CCCCN)NC(=O)[C@H](CCCNC(=N)N)NC(=O)c1ccc(/C=C2\SC(=O)N(CCc3ccccc3)C2=O)cc1)C(N)=O,15.3,3.5,0.82,1.8,57.8,> 10,–,37.2,96.8,Dose-dependent effect,Active,Non-toxic,–,–,–,–,–,–
CCCC[C@H](NC(=O)[C@H](CCCCN)NC(=O)[C@H](CCCNC(=N)N)NC(=O)c1ccc(/C=C2\SC(=S)N(Cc3ccc(Cl)cc3)C2=O)cc1)C(N)=O,13.3,> 10,–,> 10,100,8.6,–,31.5,100,–,–,Non-toxic,Insoluble,Active,Active,Toxic,–,–
CCCC[C@H](NC(=O)[C@H](CCCCN)NC(=O)[C@H](CCCNC(=N)N)NC(=O)c1ccc(/C=C2\SC(=S)N(C3CCCCC3)C2=O)cc1)C(N)=O,14.2,6.1,1.82,9.3,96.9,4.4,Active,16.7,99.2,–,–,Non-toxic,–,–,Active,–,Toxic,–
CCCCC(C(=O)OC)N1C(=O)/C(=C/c2ccc(C(=O)N[C@@H](CCCNC(=N)N)C(=O)N[C@@H](CCCCN)C(=O)N[C@@H](CCCC)C(N)=O)cc2)SC1=S (some centres not stated),9,11.6,0.87,> 10,94.2,5.3,–,48.8,101,–,–,–,–,Active,–,–,–,–
CCCC[C@H](NC(=O)[C@H](CCCCN)NC(=O)[C@H](CCCNC(=N)N)NC(=O)c1ccc(/C=C2\SC(=S)N(Cc3ccc(C)cc3)C2=O)cc1)C(N)=O,10.9,7.5,–,6.2,96.3,7.6,–,–,99.1,–,–,–,–,–,–,–,–,Active
CCCC[C@H](NC(=O)[C@H](CCCCN)NC(=O)[C@H](CCCNC(=N)N)NC(=O)c1ccc(/C=C2\SC(=S)N(Cc3ccccc3)C2=O)cc1)C(N)=O,13.1,10.9,–,8.8,92.4,5.5,–,–,99.3,–,–,–,–,–,–,–,–,Active
CCCC[C@H](NC(=O)[C@H](CCCCN)NC(=O)[C@H](CCCNC(=N)N)NC(=O)c1ccc(/C=C2\SC(=S)N(Cc3ccc(OC)cc3)C2=O)cc1)C(N)=O,15,7.9,0.6,7.8,99,8.3,–,37.3,99.6,–,–,–,–,–,–,–,–,Active
CCCC[C@H](NC(=O)[C@H](CCCCN)NC(=O)[C@H](CCCNC(=N)N)NC(=O)c1ccc(/C=C2\SC(=O)N(Cc3ccccc3)C2=O)cc1)C(N)=O,17.3,2.9,–,1.7,57.9,> 10,–,> 50,98.6,Dose-dependent effect,Active,Non-toxic,–,–,–,–,–,–
CCCC[C@H](NC(=O)[C@H](CCCCN)NC(=O)[C@H](CCCNC(=N)N)NC(=O)c1ccc(/C=C2\SC(=S)N(Cc3ccc(F)cc3)C2=O)cc1)C(N)=O,9.6,> 10,–,> 10,97.9,7.9,–,–,99.4,–,–,–,–,Active,–,–,–,–
CCCC[C@H](NC(=O)[C@H](CCCCN)NC(=O)[C@H](CCCNC(=N)N)NC(=O)c1ccc(/C=C2\SC(=O)N(Cc3ccc(Cl)cc3)C2=O)cc1)C(N)=O,18,3.2,1.11,2.2,88.2,5.4,Active,41.1,99.4,–,–,Non-toxic,–,–,inactive,–,–,–
CCCC[C@H](NC(=O)[C@H](CCCCN)NC(=O)[C@H](CCCNC(=N)N)NC(=O)c1ccc(/C=C2\SC(=S)N(CCc3ccccc3)C2=O)cc1)C(N)=O,6.2,7.7,–,13.6,98.3,5.1,Active,25.6,99.6,–,–,Non-toxic,Insoluble,–,–,–,–,–
